The text below walks through data of PubChem BioAssay.

The other results are listed elsewhere or left out. Unmarked numbers belong to inactive results. Calls of active or inactive are those of the source.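 Rule for the calls, unless noted: active = mean activation across triplicate tests above the threshold derived from the earlier primary screen (cut at about 5.5% in these data); inactive = the rest.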

For experiment [1], the target named is Oxysterols receptor LXR-beta (Homo sapiens) (UniProt P55055). The experiment can be described thus: nonspecific reporter activation via LXR – cell-based, luminescence, HEK293, H. contortus campaign, counter-screen for hcDAF-12 agonist project, confirmation (AID 743027;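 active = mean percent activation of the reporter above a cutoff set as the average over tested compounds plus their standard deviation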). As to conditions: HEK293 Gal4-LXR tk-luc reporter, 24 h, at 6.8 µM, stronger effect = higher value, normalized: DMSO 0%, positive control 100%. The method in brief: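 System: HEK293 cells transfected with Gal4-LXR vector plus GAL4-driven tk-luciferase reporter / Replicates: triplicate wells per compound / Detection: luciferase luminescence read with One-Glo reagent / Read-out basis: % activation / Timing: 24 h compound exposure at 37 °C, 5% CO2 / Benchmarks: DMSO low control, positive-control high control / Compound dosing: 6.8 µM single dose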

In experiment [2] the test system is Nuclear hormone receptor DAF-12 (Haemonchus contortus). The experiment can be described thus: hcDAF-12 luciferase reporter activation, retest – cell-based, luminescence, HEK293, lit1-tk-luc, triplicate, confirmation (AID 743032).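 Note: 0% = DMSO only wells and 100% = 3 µM Δ7-dafachronic acid.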 To be noted: HEK293 hcDAF-12 lit1-tk-luc reporter, at 6.8 µM, stronger effect = higher value, % of Δ7-dafachronic acid response. In general terms: A reporter such as luciferase makes a cellular process visible.

Experiment [3] deals with DAF-12 nuclear receptor (Heterodera glycines), GAL4-LBD fusion. The experiment can be described thus: hgDAF-12 GAL4 fusion reporter activation, retest – cell-based, luminescence, HEK293, GAL4-LBD fusion, confirmation (AID 743050;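 active = mean activation over triplicate wells above the hit cutoff derived from the earlier primary screen, cut at about 11% in these data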;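 note: 0% = DMSO low control and 100% = 2 mM sodium butyrate high control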). As to conditions: HEK293 GAL4-hgDAF12 luciferase reporter, agonist mode; at 6.8 µM; stronger effect = higher value; percent of butyrate response.
The target of experiment [4] is Oxysterols receptor LXR-beta (Homo sapiens) (UniProt P55055). Description: nonspecific reporter activation via LXR – cell-based, luminescence, HEK293, H. glycines campaign, counter-screen for hgDAF-12 agonist project, confirmation (AID 743051;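 active = mean activation of the triplicate above a set limit carried over from the primary screen, none filed active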). As to conditions: HEK293 Gal4-LXR luciferase reporter, 24 h; at 6.8 µM; stronger effect = higher value. The method in brief: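 Assay system: Gal4-LXR luciferase reporter HEK293 cells; times: 3 h cell plating, then 24 h compound exposure at 37 °C; signal: luciferase luminescence; benchmarks: DMSO low control, 0.68% final; replication: n 3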

Chain of Oxysterols receptor LXR-beta (Homo sapiens) (P55055 whole entry, looked up, the tested form may be a part): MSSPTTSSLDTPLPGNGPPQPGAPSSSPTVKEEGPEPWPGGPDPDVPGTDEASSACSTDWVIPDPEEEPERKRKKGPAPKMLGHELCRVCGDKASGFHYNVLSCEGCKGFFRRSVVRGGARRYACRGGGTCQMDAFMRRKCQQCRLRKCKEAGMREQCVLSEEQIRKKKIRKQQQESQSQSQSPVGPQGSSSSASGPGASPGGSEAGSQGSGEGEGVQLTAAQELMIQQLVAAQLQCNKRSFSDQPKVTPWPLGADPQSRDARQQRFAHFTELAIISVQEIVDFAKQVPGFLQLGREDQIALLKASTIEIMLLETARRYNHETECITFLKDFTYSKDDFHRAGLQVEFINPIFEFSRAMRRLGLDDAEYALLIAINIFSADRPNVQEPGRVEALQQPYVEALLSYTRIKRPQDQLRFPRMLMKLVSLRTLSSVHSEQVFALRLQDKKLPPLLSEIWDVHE

Take `O=C(CN1CCCCC1)NC(=O)Nc1ccccc1F`: the activation in experiment [1] was 0.17%; in experiment [2], 1.2%.
The corresponding values for `COc1ccc(C2CC(c3cccs3)=Nc3ccccc3S2)cc1OC` (stereo not given) are -0.03% and 2.78%.
The corresponding values for `CCCCN(C)C(=O)c1ccc2c(c1)N(CC)C(=O)c1ccccc1S2(=O)=O` are -0.28% and 0.81%.
On to `Cc1cnc(NC(=O)c2ccc(Cl)nc2)s1`, for which the activation in experiment [1] was 0.78%; in experiment [2], 11.4% (active).
Turning to `Cc1ccc2cc(/C=N/Nc3ccc(C(=O)O)cc3)c(Cl)nc2c1`, the values for the activation in experiment [1] and in experiment [2] were 0.97% and 8.18% (active), respectively.
In the case of `Nc1ccccc1/C=N\N=C/c1ccccc1N`, the figures for the activation in experiment [1] and in experiment [2] were 1.76% and 12.4% (active), respectively.
In the same order, the values of `OC(COc1ccc2ccccc2c1)CN1CCOCC1` (stereo not given) are 0.33% and 8.99% (active).
Consider `COc1ccccc1NC(=O)c1ccc(C)s1`, for which the activation was 0.6% in experiment [1] and 8.4% (active) in experiment [2].
Take `O=C(Oc1ccc([N+](=O)[O-])cc1)c1ccc2ccccc2n1`: the figures for the activation in experiment [1] and in experiment [2] were -0.2% and 4.02%, respectively.
With `COc1ccccc1OCc1nc2ccccc2s1`, the values for the activation in experiment [1] and in experiment [2] were 1.64% and 17.7% (active), respectively.
The corresponding values for `N[C@@H](Cc1ccccc1)C(=O)N1CCC(C(=O)NCC(=O)Nc2ccc(F)cc2)CC1` are -0.2% and 0.19%.
`O=C(CSC(=S)N1CCOCC1)c1ccccc1`: the figures for the activation in experiment [1] and in experiment [2] were 1% and 5.12%, respectively.
In the same order, the values of `CCc1cc2c(=O)c(-c3ccon3)c(N)oc2cc1OC` are 0.84% and 6.18% (active).
In the same order, the values of `CC(=O)N1CCN(c2ccccc2NC(=S)NC(=O)c2cc3ccccc3o2)CC1` are -0.28% and 1.71%.
The corresponding values for `Cc1cccnc1NC(=O)Cn1c(=O)oc2ccccc21` are -0.23% and 1.31%.
`Cc1ccc(S(=O)(=O)Nc2nc3ccccc3nc2N2CCc3ccccc3C2)cc1`: the activation is 0.14% in experiment [1] and 8.94% (active) in experiment [2].
Consider `Cc1ccc(OCc2nc3ccccc3n2C)cc1`, for which the activation in experiment [1] is 1.32%; in experiment [2], 5.18%.
The corresponding values for `Cn1ccnc1SCC(=O)Nc1ccc2c(c1)OCCO2` are 0.85% and 2.69%.
The corresponding values for `COC(=O)C1=NN(c2ccccc2)C2C(=O)N(c3ccccc3OC)C(=O)C12` (stereo not given) are -0.15% and -0.03%.
Turning to `NC(=O)c1c(NC(=O)c2ccccc2)sc2c1CCCC2`, the activation is 1.21% in experiment [1] and 13.6% (active) in experiment [2].
In the case of `COc1ccccc1C(=O)NCc1nnc(SC(C)C(=O)Nc2nccs2)n1C` (stereo not given), the activation in experiment [1] is -0.14%; in experiment [2] it was 4.95%.
Consider `COc1ccc(-c2cn3ccc(C)cc3n2)cc1`, for which the activation in experiment [1] is 1.71%; in experiment [2], 9.09% (active).
The corresponding values for `CC(C)C(=O)Nc1ccc2c(c1)oc1ccccc12` are 0.52% and 5.43%.
The corresponding values for `NS(=O)(=O)c1ccc2nc(NC(=O)CS(=O)(=O)c3ccc(F)cc3)sc2c1` are -0.28% and 3.34%.
With `COc1ccc(C2=NOC(COC(=O)c3ccc4ccccc4n3)C2)cc1` (stereo not given), the activation in experiment [1] is 0.05%; in experiment [2], 4.94%.
In the same order, the values of `O=[N+]([O-])c1ccc2oc(-c3cccc(O)c3)nc2c1` are 1.82% and 20% (active).
For the compound `COc1ccc(C2COC(=O)C2=N)c(NC(=O)c2ccccc2)c1` (stereo not given), the values for the activation in experiment [1] and in experiment [2] were -0.25% and 4.45%, respectively.
Turning to `COc1ccccc1OCC(=O)O/N=C(\N)c1ccccn1`, the activation in experiment [1] was 0.86%; in experiment [2], 5.68% (active).
In the same order, the values of `O=C(N/N=C\C1CC=CCC1)c1ccc(Br)o1` (stereo not given) are -0.16% and 0.29%.
The corresponding values for `Cc1cccc(C(=O)N2CCc3c([nH]c4ccccc34)C2CC(C)C)n1` (stereo not given) are 0.01% and 6.29% (active).
Take `COc1ccc(Nc2nc(-c3ccccc3)cs2)cc1`: the figures for the activation in experiment [1] and in experiment [2] were 1.88% and 18.8% (active), respectively.
`Nc1ccc2[nH]c(=S)sc2c1`: the activation in experiment [1] was 0.01%; in experiment [2], 2.92%.
The corresponding values for `COc1ccc(C(=O)C[n+]2ccc(C)cc2)cc1` are -0.34% and 0.77%.
The corresponding values for `C(=N\Nc1ccc2ccccc2n1)/c1ccc2c(c1)OCO2` are 1.28% and 4.85%.
In the same order, the values of `CC(C#N)OC(=O)c1cccnc1SCC(=O)Nc1ccc2c(c1)OCO2` (stereo not given) are 0.05% and 5.55%.
In the case of `NS(=O)(=O)c1ccccc1NC(=O)c1c(O)c2ccccc2[nH]c1=O`, the activation was 1.36% in experiment [1] and 9.27% (active) in experiment [2].
In the same order, the values of `O=C(COc1cccc(Cl)c1)NCc1ccccc1` are -0.12% and 0.38%.
For the compound `Cn1c(=O)c(C(=O)Nc2ncccn2)c(O)c2ccccc21`, the activation in experiment [1] is 0.73%; in experiment [2] it was 15.3% (active).
Take `Cc1cc(N=Nc2ccc3ccccc3c2)ccc1O`: the activation in experiment [1] is 1.85%; in experiment [2] it was 8.43% (active); in experiment [3], 24.5% (active); in experiment [4], 1.16%.
On to `O=C(Nc1ncccc1O)c1ccc(C(=O)c2ccccc2)cc1`, for which the activation is 1.21% in experiment [1], 8.51% (active) in experiment [2], 84.2% (active) in experiment [3] and 0.71% in experiment [4].
Regarding `OC(c1ccccc1)c1nc(-c2cnc3ccccc3c2)cs1` (stereo not given), the activation in experiment [1] is 1.85%; in experiment [2], 6.14% (active); in experiment [3], 26.4% (active); in experiment [4], 0.98%.
In the case of `Brc1ccc(-c2noc(-c3ccccc3)n2)o1`, the activation is 0.77% in experiment [1], 7.78% (active) in experiment [2], 18.7% (active) in experiment [3] and 0.75% in experiment [4].
The corresponding values for `O=C(c1cnn(-c2ccc(Cl)cc2)c1)c1ccccc1O` are 1.48%, 7.41% (active), 12.9% (active) and 0.81%.
In the same order, the values of `Cc1ccc(-n2cc3ccc([N+](=O)[O-])cc3n2)cc1` are 2.14%, 6.7% (active), 22.6% (active) and 0.97%.
